Source: PubChem (Johns Hopkins Ion Channel Center)
MrgX1 PAM = allosterically activates human MrgX1 receptor signaling; MrgX1-HEK293, Fluo-4 calcium flux, FDSS; stronger effect = higher value; B-score at 10 µM; 310,000 tested, 0.63% active;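 active means plate-corrected calcium response at least 3 library SD above typical, normal starting fluorescence, not activating the receptor alone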;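 further: compound read alongside a low EC10 to EC30 dose of BAM8-22 agonist; peak minus trough fluorescence over baseline measured at the second addition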
RGS4 block = inhibitors of human RGS4; P49798; HEK293 M3R/RGS4 inducible, Fluo-4 calcium flux; stronger effect = higher value; triggered by carbachol at its EC20; B-score at 10 µM; 310,000 tested, 0.45% active; AID 463165;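 active means B-score, a plate-corrected calcium signal, over three deviations above library mean, with baseline fluorescence within five deviations of library mean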;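 further: RGS4 expression induced by doxycycline in cells with stable M3 receptor; B-score is computed from the integrated fluorescence ratio over baseline after carbachol; higher B-score means a larger calcium signal and so more RGS4 inhibition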
Target sequence (P49798 whole entry, looked up): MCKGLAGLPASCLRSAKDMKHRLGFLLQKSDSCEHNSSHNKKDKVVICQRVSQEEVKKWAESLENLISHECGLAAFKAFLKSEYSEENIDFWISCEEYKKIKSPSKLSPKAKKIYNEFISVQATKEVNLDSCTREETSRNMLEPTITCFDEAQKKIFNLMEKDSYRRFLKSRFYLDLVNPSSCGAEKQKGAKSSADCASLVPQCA
MrgX1 antagonist = human MrgX1 receptor antagonism, primary screen. B-score at 10 µM. 310,000 tested, 1.3% active. MRGX1-HEK293 calcium flux, Fluo-4, BAM8-22 antagonism; stronger effect = lower value;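 active means calcium-response B-score plate-corrected more than 3 library SD below zero, starting fluorescence within 5 deviations, no agonist response on first addition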;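 further: peak minus trough fluorescence over baseline after final BAM8-22 challenge near maximal dose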
MrgX1 agonist = activates human MrgX1 receptor signaling; B-score at 10 µM; 310,000 tested, 0.44% active; Q96LB2; MrgX1-HEK293 cells, Fluo-4 calcium fluorescence, agonist mode; stronger effect = higher value;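 active means calcium response B-score plate-corrected fluorescence ratio at least 3 library SD, with starting fluorescence B-score inside 5 SD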
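Material: MrgX1-expressing HEK293 cells / Dosing: compound as first of three additions / Incubation: overnight seeding, then 1 h dark dye loading / Signal: Fluo-4 NW calcium fluorescence / Evaluation: B-scored fluorescence response ratio / Benchmarks: positive and negative control wells on each plate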
RGS4 pot = potentiators or activators of RGS4; B-score at 10 µM; 310,000 tested, 0.92% active; HEK293 M3R/inducible RGS4, carbachol calcium flux Fluo4; stronger effect = lower value;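 active means B-score of the integrated calcium signal more than 4 SD below the library mean, with starting fluorescence not abnormally high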;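 further: negative B-score means reduced calcium response which marks RGS4 activation or potentiation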
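test system = M3R-expressing HEK293 line, RGS4 induced by doxycycline | probe or stimulus = carbachol at ECmax as muscarinic agonist stimulus | timing = dye loading 30 min 37 °C, buffer rest 30 min RT | signal = calcium dye Fluo4 fluorescence | evaluation = B score from integrated fluorescence ratio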
An asterisk follows results filed as active; i = inactive; . = not tested or not shown; ! = not active in a repeat. Shown are actives, neighbours in structure and some others; about 3.5% of the full set was active somewhere.

SMILES	MrgX1 PAM	RGS4 block	MrgX1 antagonist	MrgX1 agonist	RGS4 pot
Cc1cc2n(n1)C(c1ccccc1)CC(c1ccc(Br)cc1)=N2 (configuration not stated)	15*	.	i	i	.
CCOC(=O)NC(=O)CSc1nc(-c2ccc(C)c(C)c2)cn1-c1ccccc1	i	i	i	i	i
CCC(=O)N1CCc2cc(Br)cc(S(=O)(=O)N3CCCCC3CC)c21 (configuration not stated)	i	i	i	i	i
Cc1ccc(C(=O)/C=C/c2ccco2)c(O)c1	i	i	i	i	i
CC(C)Cn1c(=O)c(C(=O)NCc2ccc3c(c2)OCO3)c(O)c2ccccc21	i	i	i	i	i
N#Cc1c(C(F)(F)F)cc(-c2ccco2)nc1SCc1ccncc1	i	i	-5.1*	i	i
CC1C(C#N)=C(SCC(N)=O)NC2=C1C(=O)CC(C)(C)C2 (configuration not stated)	i	i	i	i	i
Cc1ccc(NC(=O)CN(C)C(=O)COC(=O)CNS(=O)(=O)c2ccc(F)c(F)c2F)cc1	i	i	i	i	i
O=C(Cc1cccc2ccccc12)Nc1ccc(Br)cc1C(=O)O	i	i	-6.3*	i	i
CCOc1ccc(NCc2cccn2-c2nnc(N3CCC(C(=O)NCCCN4CCCCC4)CC3)s2)cc1	i	i	i	i	-9*
CCN1C=C(Cc2ccc(F)cc2)C2=C(C1)C(c1ccc(F)cc1)C(C#N)=C(N)O2 (configuration not stated)	i	i	i	i	i
COc1ccc2c(Cl)c(C(=O)N/N=C3\CCCC(=O)C3)sc2c1	i	i	-7.4*	i	i
CNCc1ccccc1Sc1ccc(O)c(O)c1	i	i	-5.7*	i	-7.5*
Cc1ccc(-n2cc(-c3ccc([N+](=O)[O-])cc3)[nH]c2=S)c(C)c1	9.7*	i	i	i	i
O=C1NC(=Nc2ccccc2Cl)S/C1=C\c1ccc(C(=O)O)cc1	i	i	i	i	i
COC(=O)c1ccc(NC(=S)Nc2ccccc2)cc1	i	i	i	i	i
COCCn1c(=NC(=O)CSC(C)=O)sc2cc(F)ccc21	i	i	-9.3*	i	i
CCOc1ccc(NC(=O)CN(c2ccc([N+](=O)[O-])cc2)S(=O)(=O)c2ccccc2)cc1	i	i	-5.4*	i	i
COc1cccc(C(=O)Nc2ccc(C(=O)c3ccncc3)cc2)c1	7.1*	i	i	i	i
CCn1c(SCC(=O)c2ccc(Br)cc2)nnc1C(C)NC(=O)Cc1ccc(OC)cc1 (configuration not stated)	i	i	i	i	i
O=C(COC(=O)c1ccccc1NS(=O)(=O)c1cc([N+](=O)[O-])ccc1Cl)c1ccccc1	i	i	i	32*	i
CCOCCCNc1nc2c(C)cccn2c(=O)c1/C=C1\SC(=S)N(C(C)CC)C1=O (configuration not stated)	i	i	-15*	i	i
CCOC(=O)/C(C#N)=C/c1cccc([N+](=O)[O-])c1	i	i	i	i	i
COc1cc2[nH]c(C(=O)NCc3ccccc3)cc2c(OC)c1OC	i	i	i	i	i
Cc1ccc(S(=O)(=O)Nc2cccc(-c3ccc4nncn4n3)c2)cc1	i	i	i	i	i
SMILES	MrgX1 PAM	RGS4 block	MrgX1 antagonist	MrgX1 agonist	RGS4 pot
O=C1c2cccc3c([N+](=O)[O-])ccc(c23)C(=O)N1c1ccccn1	i	i	i	i	-7.8*
COC(=O)c1c(NC(=S)Nc2ccc(F)cc2[N+](=O)[O-])sc2c1CCCCC2	8.9*	i	i	i	i
CCOCCCNc1nc2c(C)cccn2c(=O)c1/C=C1\SC(=S)N(CC(C)C)C1=O	i	i	-6.8*	i	i
C[n+]1ccccc1/C=C/c1cc(Br)ccc1O	i	i	i	i	-8.5*
CSc1ccc2c(c1)C(N1CCN(C)CC1)Cc1ccccc1S2 (configuration not stated)	i	i	i	i	-7.4*!
O=C(O)CN1C(=O)CSC1=S	i	i	i	i	i
O=C(NNS(=O)(=O)c1cc(Cl)c(Cl)cc1Cl)c1cccnc1	i	i	-9.2*	i	i
